Experimental data from ChEMBL document CHEMBL4152363, “Andrographolide derivative as STAT3 inhibitor that protects acute liver damage in mice” (Bioorg Med Chem, 2018).
Active and inactive are the calls of the source. The calls are words filed in the database; no cut-off is given here.

Target: T1, Signal transducer and activator of transcription 3 (Homo sapiens, UniProt P40763)
Experiment: Inhibition of IFNgamma-stimulated STAT3 activation in human AD293 cells incubated with IFNgamma for 16 hrs followed by compound addition measured after 24 hrs by luciferase reporter gene assay
Type: cell-based
Conditions: not given
Procedure, shortened: (§1)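 AD-293 or HeLa cells in DMEM/10% FBS stimulated with 20 pg/mL IFN-γ; compound treatment 24 h; luciferase activity measured in cell extracts; EC50 derived.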

T1 sequence (P40763 whole entry): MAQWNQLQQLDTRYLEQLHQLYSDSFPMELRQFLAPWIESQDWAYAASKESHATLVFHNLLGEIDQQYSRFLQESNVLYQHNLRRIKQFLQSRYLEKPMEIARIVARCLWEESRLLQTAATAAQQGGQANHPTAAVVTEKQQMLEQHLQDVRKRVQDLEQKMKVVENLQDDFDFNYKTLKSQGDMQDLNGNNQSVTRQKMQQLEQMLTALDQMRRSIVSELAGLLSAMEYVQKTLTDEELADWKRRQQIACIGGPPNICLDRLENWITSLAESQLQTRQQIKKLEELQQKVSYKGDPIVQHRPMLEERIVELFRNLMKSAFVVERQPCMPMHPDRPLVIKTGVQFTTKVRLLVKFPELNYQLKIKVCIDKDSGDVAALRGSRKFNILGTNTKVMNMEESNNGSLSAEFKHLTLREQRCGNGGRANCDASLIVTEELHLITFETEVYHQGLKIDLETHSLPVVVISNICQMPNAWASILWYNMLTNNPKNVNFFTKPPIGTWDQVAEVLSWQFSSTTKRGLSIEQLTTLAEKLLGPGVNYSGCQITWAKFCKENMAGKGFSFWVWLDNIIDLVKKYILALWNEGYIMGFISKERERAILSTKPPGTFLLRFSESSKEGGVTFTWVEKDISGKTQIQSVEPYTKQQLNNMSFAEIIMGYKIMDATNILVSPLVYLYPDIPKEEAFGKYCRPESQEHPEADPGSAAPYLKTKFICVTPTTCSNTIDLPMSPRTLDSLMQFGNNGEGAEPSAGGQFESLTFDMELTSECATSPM

Row | Compound | EC50
1 | C=C1CC[C@H]2[C@@](C)(CCC(=O)[C@@]2(C)CO[Si](C)(C)C(C)(C)C)[C@@H]1C/C=C1/C(=O)OC[C@H]1O | 3.45 µM
2 | CC(=O)OC[C@]1(C)C(=O)CC[C@@]2(C)[C@H](C/C=C3/C(=O)OC[C@@H]3O[Si](C)(C)C(C)(C)C)[C@]3(CC[C@@H]21)CO3 | 2.55 µM
3 | CC(C)(C)[Si](C)(C)OC[C@]1(C)C(=O)CC[C@@]2(C)[C@H](C/C=C3/C(=O)OC[C@H]3O)[C@]3(CC[C@@H]21)CO3 | > 10 µM
4 | CC(=O)OC[C@]1(C)C(=O)CC[C@@]2(C)[C@H](C/C=C3/C(=O)OC[C@H]3O[Si](C)(C)C(C)(C)C)[C@]3(CC[C@@H]21)CO3 | 5.38 µM
5 | CC(=O)OC[C@]1(C)C(=O)CC[C@@]2(C)[C@H](C/C=C3/C(=O)OC[C@H]3O[Si](C)(C)C(C)(C)C)[C@@]3(CC[C@@H]21)CO3 | 5.81 µM
6 | C=C1CC[C@@H]2[C@](C)(CO[Si](C)(C)C(C)(C)C)[C@H](O)CC[C@@]2(C)[C@@H]1C/C=C1/C(=O)OC[C@H]1OC(C)=O | 1.18 µM
7 | C=C1CC[C@H]2[C@@](C)(CCC(=O)[C@@]2(C)CO)[C@@H]1C/C=C1/C(=O)OC[C@H]1O[Si](C)(C)C(C)(C)C | > 10 µM

Target: T1, Signal transducer and activator of transcription 3
Experiment: Inhibition of IL-6 stimulated STAT3 activation in human AD293 cells incubated with IL-6 for 16 hrs followed by compound addition measured after 6 hrs by luciferase reporter gene assay
Type: cell-based
Conditions: not given
Procedure, shortened: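 AD-293 cells stimulated with 2.5 μg/mL IL-6; compound treatment 6 h; luciferase activity read from cell extracts; EC50 derived.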

Row | Compound | EC50
8 | C=C1CC[C@H]2[C@@](C)(CCC(=O)[C@@]2(C)CO[Si](C)(C)C(C)(C)C)[C@@H]1C/C=C1/C(=O)OC[C@H]1O | 6.45 µM
9 | CC(=O)OC[C@]1(C)C(=O)CC[C@@]2(C)[C@H](C/C=C3/C(=O)OC[C@@H]3O[Si](C)(C)C(C)(C)C)[C@]3(CC[C@@H]21)CO3 | 2.65 µM
10 | CC(C)(C)[Si](C)(C)OC[C@]1(C)C(=O)CC[C@@]2(C)[C@H](C/C=C3/C(=O)OC[C@H]3O)[C@]3(CC[C@@H]21)CO3 | > 10 µM
11 | CC(=O)OC[C@]1(C)C(=O)CC[C@@]2(C)[C@H](C/C=C3/C(=O)OC[C@H]3O[Si](C)(C)C(C)(C)C)[C@]3(CC[C@@H]21)CO3 | > 10 µM
12 | CC(=O)OC[C@]1(C)C(=O)CC[C@@]2(C)[C@H](C/C=C3/C(=O)OC[C@H]3O[Si](C)(C)C(C)(C)C)[C@@]3(CC[C@@H]21)CO3 | 7.98 µM
13 | C=C1CC[C@@H]2[C@](C)(CO[Si](C)(C)C(C)(C)C)[C@H](O)CC[C@@]2(C)[C@@H]1C/C=C1/C(=O)OC[C@H]1OC(C)=O | 2.21 µM
14 | C=C1CC[C@H]2[C@@](C)(CCC(=O)[C@@]2(C)CO)[C@@H]1C/C=C1/C(=O)OC[C@H]1O[Si](C)(C)C(C)(C)C | > 10 µM

Target: T1, Signal transducer and activator of transcription 3
Experiment: Inhibition of […] activation in human AD293 cells incubated […] for 16 hrs followed by compound addition measured after 4 hrs by luciferase reporter gene assay
Type: cell-based
Conditions: not given

Row | Compound | EC50
15 | C=C1CC[C@H]2[C@@](C)(CCC(=O)[C@@]2(C)CO[Si](C)(C)C(C)(C)C)[C@@H]1C/C=C1/C(=O)OC[C@H]1O | 7.75 µM
16 | CC(=O)OC[C@]1(C)C(=O)CC[C@@]2(C)[C@H](C/C=C3/C(=O)OC[C@@H]3O[Si](C)(C)C(C)(C)C)[C@]3(CC[C@@H]21)CO3 | > 10 µM
17 | CC(C)(C)[Si](C)(C)OC[C@]1(C)C(=O)CC[C@@]2(C)[C@H](C/C=C3/C(=O)OC[C@H]3O)[C@]3(CC[C@@H]21)CO3 | > 10 µM
18 | CC(=O)OC[C@]1(C)C(=O)CC[C@@]2(C)[C@H](C/C=C3/C(=O)OC[C@H]3O[Si](C)(C)C(C)(C)C)[C@]3(CC[C@@H]21)CO3 | > 10 µM
19 | CC(=O)OC[C@]1(C)C(=O)CC[C@@]2(C)[C@H](C/C=C3/C(=O)OC[C@H]3O[Si](C)(C)C(C)(C)C)[C@@]3(CC[C@@H]21)CO3 | > 10 µM
20 | C=C1CC[C@@H]2[C@](C)(CO[Si](C)(C)C(C)(C)C)[C@H](O)CC[C@@]2(C)[C@@H]1C/C=C1/C(=O)OC[C@H]1OC(C)=O | 6.92 µM
21 | C=C1CC[C@H]2[C@@](C)(CCC(=O)[C@@]2(C)CO)[C@@H]1C/C=C1/C(=O)OC[C@H]1O[Si](C)(C)C(C)(C)C | > 10 µM

System: not listed separately
Experiment: (§2) Cytotoxicity against human AD293 cells
Type: cell-based
Conditions: AD293 cells
Procedure, shortened: (§3)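 AD-293 or HeLa cells grown in high-glucose DMEM with 10% FBS and 1% penicillin-streptomycin; compound exposure 24 h; cytotoxicity reported as CC10.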

Row | Compound | CC50
22 | C=C1CC[C@H]2[C@@](C)(CCC(=O)[C@@]2(C)CO[Si](C)(C)C(C)(C)C)[C@@H]1C/C=C1/C(=O)OC[C@H]1O | 2.35 µM
23 | CC(C)(C)[Si](C)(C)OC[C@]1(C)C(=O)CC[C@@]2(C)[C@H](C/C=C3/C(=O)OC[C@H]3O)[C@]3(CC[C@@H]21)CO3 | 8.31 µM
24 | C=C1CC[C@@H]2[C@](C)(CO[Si](C)(C)C(C)(C)C)[C@H](O)CC[C@@]2(C)[C@@H]1C/C=C1/C(=O)OC[C@H]1OC(C)=O | 7.33 µM

System: AD293
Experiment: as §2
Type: cell-based
Conditions: ad293
Procedure, shortened: as §3

Row | Compound | CC10
25 | CC(=O)OC[C@]1(C)C(=O)CC[C@@]2(C)[C@H](C/C=C3/C(=O)OC[C@@H]3O[Si](C)(C)C(C)(C)C)[C@]3(CC[C@@H]21)CO3 | > 10 µM
26 | CC(=O)OC[C@]1(C)C(=O)CC[C@@]2(C)[C@H](C/C=C3/C(=O)OC[C@H]3O[Si](C)(C)C(C)(C)C)[C@]3(CC[C@@H]21)CO3 | > 10 µM
27 | CC(=O)OC[C@]1(C)C(=O)CC[C@@]2(C)[C@H](C/C=C3/C(=O)OC[C@H]3O[Si](C)(C)C(C)(C)C)[C@@]3(CC[C@@H]21)CO3 | > 10 µM
28 | C=C1CC[C@H]2[C@@](C)(CCC(=O)[C@@]2(C)CO)[C@@H]1C/C=C1/C(=O)OC[C@H]1O[Si](C)(C)C(C)(C)C | > 10 µM

Target: T1, Signal transducer and activator of transcription 3
Experiment: Inhibition of IFNgamma-stimulated STAT3 activation in human HeLa cells incubated with IFNgamma for 16 hrs followed by compound addition measured after 24 hrs by luciferase reporter gene assay
Type: cell-based
Conditions: not given
Procedure, shortened: as §1

Row | Compound | EC50
29 | C=C1CC[C@H]2[C@@](C)(CCC(=O)[C@@]2(C)CO[Si](C)(C)C(C)(C)C)[C@@H]1C/C=C1/C(=O)OC[C@H]1O | 8.95 µM
30 | CC(=O)OC[C@]1(C)C(=O)CC[C@@]2(C)[C@H](C/C=C3/C(=O)OC[C@@H]3O[Si](C)(C)C(C)(C)C)[C@]3(CC[C@@H]21)CO3 | > 10 µM
31 | CC(C)(C)[Si](C)(C)OC[C@]1(C)C(=O)CC[C@@]2(C)[C@H](C/C=C3/C(=O)OC[C@H]3O)[C@]3(CC[C@@H]21)CO3 | > 10 µM
32 | CC(=O)OC[C@]1(C)C(=O)CC[C@@]2(C)[C@H](C/C=C3/C(=O)OC[C@H]3O[Si](C)(C)C(C)(C)C)[C@]3(CC[C@@H]21)CO3 | 8.34 µM
33 | CC(=O)OC[C@]1(C)C(=O)CC[C@@]2(C)[C@H](C/C=C3/C(=O)OC[C@H]3O[Si](C)(C)C(C)(C)C)[C@@]3(CC[C@@H]21)CO3 | > 10 µM
34 | C=C1CC[C@@H]2[C@](C)(CO[Si](C)(C)C(C)(C)C)[C@H](O)CC[C@@]2(C)[C@@H]1C/C=C1/C(=O)OC[C@H]1OC(C)=O | 4.33 µM
35 | C=C1CC[C@H]2[C@@](C)(CCC(=O)[C@@]2(C)CO)[C@@H]1C/C=C1/C(=O)OC[C@H]1O[Si](C)(C)C(C)(C)C | > 10 µM

Target: T1, Signal transducer and activator of transcription 3
Experiment: Inhibition of […] activation in human HeLa cells incubated […] for 16 hrs followed by compound addition measured after 4 hrs by luciferase reporter gene assay
Type: cell-based
Conditions: not given
Procedure, shortened: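 NF-κB pathway in AD-293 or HeLa cells stimulated with 50 ng/mL TNF-α; compound treatment 4 h; luciferase activity read from cell extracts; EC50 derived.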

Row | Compound | EC50
36 | C=C1CC[C@H]2[C@@](C)(CCC(=O)[C@@]2(C)CO[Si](C)(C)C(C)(C)C)[C@@H]1C/C=C1/C(=O)OC[C@H]1O | 8.81 µM
37 | CC(=O)OC[C@]1(C)C(=O)CC[C@@]2(C)[C@H](C/C=C3/C(=O)OC[C@@H]3O[Si](C)(C)C(C)(C)C)[C@]3(CC[C@@H]21)CO3 | 9.91 µM
38 | CC(C)(C)[Si](C)(C)OC[C@]1(C)C(=O)CC[C@@]2(C)[C@H](C/C=C3/C(=O)OC[C@H]3O)[C@]3(CC[C@@H]21)CO3 | > 10 µM
39 | CC(=O)OC[C@]1(C)C(=O)CC[C@@]2(C)[C@H](C/C=C3/C(=O)OC[C@H]3O[Si](C)(C)C(C)(C)C)[C@]3(CC[C@@H]21)CO3 | > 10 µM
40 | CC(=O)OC[C@]1(C)C(=O)CC[C@@]2(C)[C@H](C/C=C3/C(=O)OC[C@H]3O[Si](C)(C)C(C)(C)C)[C@@]3(CC[C@@H]21)CO3 | > 10 µM
41 | C=C1CC[C@@H]2[C@](C)(CO[Si](C)(C)C(C)(C)C)[C@H](O)CC[C@@]2(C)[C@@H]1C/C=C1/C(=O)OC[C@H]1OC(C)=O | 8.11 µM
42 | C=C1CC[C@H]2[C@@](C)(CCC(=O)[C@@]2(C)CO)[C@@H]1C/C=C1/C(=O)OC[C@H]1O[Si](C)(C)C(C)(C)C | > 10 µM

System: HeLa
Experiment: Cytotoxicity against human HeLa cells
Type: cell-based
Conditions: not given
Procedure, shortened: as §3

Row | Compound | CC10
43 | C=C1CC[C@H]2[C@@](C)(CCC(=O)[C@@]2(C)CO[Si](C)(C)C(C)(C)C)[C@@H]1C/C=C1/C(=O)OC[C@H]1O | > 10 µM
44 | CC(=O)OC[C@]1(C)C(=O)CC[C@@]2(C)[C@H](C/C=C3/C(=O)OC[C@@H]3O[Si](C)(C)C(C)(C)C)[C@]3(CC[C@@H]21)CO3 | > 10 µM
45 | CC(C)(C)[Si](C)(C)OC[C@]1(C)C(=O)CC[C@@]2(C)[C@H](C/C=C3/C(=O)OC[C@H]3O)[C@]3(CC[C@@H]21)CO3 | > 10 µM
46 | CC(=O)OC[C@]1(C)C(=O)CC[C@@]2(C)[C@H](C/C=C3/C(=O)OC[C@H]3O[Si](C)(C)C(C)(C)C)[C@]3(CC[C@@H]21)CO3 | > 10 µM
47 | CC(=O)OC[C@]1(C)C(=O)CC[C@@]2(C)[C@H](C/C=C3/C(=O)OC[C@H]3O[Si](C)(C)C(C)(C)C)[C@@]3(CC[C@@H]21)CO3 | > 10 µM
48 | C=C1CC[C@@H]2[C@](C)(CO[Si](C)(C)C(C)(C)C)[C@H](O)CC[C@@]2(C)[C@@H]1C/C=C1/C(=O)OC[C@H]1OC(C)=O | > 10 µM
49 | C=C1CC[C@H]2[C@@](C)(CCC(=O)[C@@]2(C)CO)[C@@H]1C/C=C1/C(=O)OC[C@H]1O[Si](C)(C)C(C)(C)C | > 10 µM

Target: T1, Signal transducer and activator of transcription 3
Experiment: Inhibition of IFNgamma-stimulated STAT3 phosphorylation at Tyr705 residues in human AD293 cell lysates incubated with IFNgamma followed by compound addition at 10 uM by Western blot analysis
Conditions: not given
Procedure, shortened: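 AD-293 cells treated with 1 μg/mL IFN-γ alone or with compounds at 10 μM; phospho- and total STAT1 and STAT3 assessed by western blot; representative of at least three independent experiments.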

Row | Compound | inhibition
50 | CC(=O)OC[C@]1(C)C(=O)CC[C@@]2(C)[C@H](C/C=C3/C(=O)OC[C@H]3O[Si](C)(C)C(C)(C)C)[C@]3(CC[C@@H]21)CO3 | Active
